The values below come from ChEMBL document CHEMBL1145074, “Binding of tetrahydrocarboline derivatives at human 5-HT5A receptors” (J Med Chem, 2003).

One may read the Ki as a dissociation constant, usually derived from enzyme kinetics or from competition with a known ligand. Lower therefore signals tighter binding.

The target in assay [1] is 5-hydroxytryptamine receptor 2A (Rattus norvegicus, UniProt P14842). Put plainly: Binding affinity towards rat 5-hydroxytryptamine 2A receptor expressed in NIH3T3 cells using [3H]ketanserin as radioligand. It is filed as cell-based. Summed up:
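Membranes from confluent NIH-3T3 cells stably expressing rat 5-HT2A, washed by centrifugation in 50 mM Tris-HCl. ~10 μg protein incubated with 0.5 nM [3H]ketanserin and 11 test concentrations (10⁻¹⁰ to 10⁻⁵ M) in triplicate. Incubation was 30 min at 37 °C in Tris/EDTA/MgCl2/ascorbate pH 7.4. Nonspecific binding defined with 10 μM ketanserin. Bound ligand was filtered and counted. Ki from Cheng–Prusoff, ≥3 determinations.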

In assay [2] the target is 5-hydroxytryptamine receptor 5A (Mus musculus, UniProt P30966). Nature of the assay: Binding affinity towards mouse 5-hydroxytryptamine 5A receptor using LSD as radioligand.
Sequence of 5-hydroxytryptamine receptor 5A (Mus musculus, UniProt P30966) (P30966 whole entry): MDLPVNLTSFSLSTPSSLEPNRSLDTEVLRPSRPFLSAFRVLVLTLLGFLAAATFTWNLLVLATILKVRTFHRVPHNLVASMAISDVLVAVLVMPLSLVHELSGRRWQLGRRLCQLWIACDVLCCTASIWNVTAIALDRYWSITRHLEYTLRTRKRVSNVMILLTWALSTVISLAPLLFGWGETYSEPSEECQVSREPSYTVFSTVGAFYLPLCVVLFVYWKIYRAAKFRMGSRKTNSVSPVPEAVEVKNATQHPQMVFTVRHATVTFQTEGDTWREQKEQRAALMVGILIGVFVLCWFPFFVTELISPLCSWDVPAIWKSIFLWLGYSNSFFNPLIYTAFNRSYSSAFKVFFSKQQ
In assay [3] the target is T1, 5-hydroxytryptamine receptor 2C (Rattus norvegicus, UniProt P08909).
T1 sequence (P08909 whole entry): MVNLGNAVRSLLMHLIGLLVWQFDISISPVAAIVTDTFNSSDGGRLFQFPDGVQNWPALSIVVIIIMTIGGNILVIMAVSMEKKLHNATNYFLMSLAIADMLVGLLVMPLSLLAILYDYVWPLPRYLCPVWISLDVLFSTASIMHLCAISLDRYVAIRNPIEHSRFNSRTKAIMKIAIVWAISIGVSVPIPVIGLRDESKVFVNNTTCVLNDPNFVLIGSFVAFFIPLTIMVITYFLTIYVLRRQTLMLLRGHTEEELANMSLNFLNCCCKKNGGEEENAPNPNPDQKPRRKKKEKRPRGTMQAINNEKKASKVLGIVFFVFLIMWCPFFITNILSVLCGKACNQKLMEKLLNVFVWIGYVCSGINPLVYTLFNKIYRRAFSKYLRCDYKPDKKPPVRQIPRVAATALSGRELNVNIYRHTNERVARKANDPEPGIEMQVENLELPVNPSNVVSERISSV
Nature of the assay: Binding affinity towards rat 5-hydroxytryptamine 2C receptor expressed in A-9 cells using [3H]mesulergine as radioligand. It is filed as cell-based. Summed up: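 Rat 5-HT2C stably expressed in A-9 cells, grown to confluence; washed membranes (~10 μg protein) used. Competition against 2.0 nM [3H]mesulergine with 11 concentrations from 10⁻¹⁰ to 10⁻⁵ M, triplicate. Incubation 30 min, 37 °C, pH 7.4 Tris buffer with EDTA, MgCl2 and ascorbate. 1 μM mesulergine defined nonspecific binding. Filtration, scintillation counting. Ki via Cheng–Prusoff; at least three replicates.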

For assay [4], the target named is T2, 5-hydroxytryptamine receptor 5A (Homo sapiens, UniProt P47898). Nature of the assay: Binding affinity towards human 5-hydroxytryptamine 5A receptor using LSD as radioligand.
T2 sequence (P47898 whole entry): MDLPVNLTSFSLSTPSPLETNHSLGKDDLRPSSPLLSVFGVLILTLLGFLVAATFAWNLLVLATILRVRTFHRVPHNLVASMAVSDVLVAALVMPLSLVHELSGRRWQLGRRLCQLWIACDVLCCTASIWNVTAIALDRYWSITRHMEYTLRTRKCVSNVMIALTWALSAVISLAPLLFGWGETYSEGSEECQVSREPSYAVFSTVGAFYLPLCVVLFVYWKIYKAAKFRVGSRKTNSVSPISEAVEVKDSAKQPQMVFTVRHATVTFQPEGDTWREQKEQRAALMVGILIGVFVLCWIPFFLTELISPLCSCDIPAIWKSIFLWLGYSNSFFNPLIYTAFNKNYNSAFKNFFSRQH
Assay [5] has as its target T2, 5-hydroxytryptamine receptor 5A. Put plainly: Binding affinity towards 5-hydroxytryptamine 5A receptor using lysergic acid diethylamide (LSD) as radioligand. In a few lines: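 Radioligand competition binding at cloned 5-HT5A receptors (clone supplied by R. Hen). Nonspecific binding defined with 1 μM LSD.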

Sequence of 5-hydroxytryptamine receptor 2A (P14842 whole entry): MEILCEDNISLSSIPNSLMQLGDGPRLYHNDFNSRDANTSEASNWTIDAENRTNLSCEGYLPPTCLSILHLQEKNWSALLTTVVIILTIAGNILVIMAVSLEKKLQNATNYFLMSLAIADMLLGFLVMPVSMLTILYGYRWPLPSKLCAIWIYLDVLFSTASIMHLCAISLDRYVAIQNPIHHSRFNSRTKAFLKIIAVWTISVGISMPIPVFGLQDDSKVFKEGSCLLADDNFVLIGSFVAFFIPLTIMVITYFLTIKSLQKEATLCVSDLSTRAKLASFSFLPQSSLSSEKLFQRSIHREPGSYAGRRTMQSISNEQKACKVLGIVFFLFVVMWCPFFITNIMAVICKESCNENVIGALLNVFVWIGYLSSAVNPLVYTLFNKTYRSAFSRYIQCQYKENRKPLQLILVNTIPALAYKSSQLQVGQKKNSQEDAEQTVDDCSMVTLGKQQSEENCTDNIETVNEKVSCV

Turning to `Cn1c2c(c3ccccc31)CN(CCCCCCc1ccccc1)CC2`, the inhibition constant Ki was found to be 0.185 µM in assay [1], 0.435 µM in assay [2] and 0.53 µM in assay [3].

On to `Cn1c2c(c3ccccc31)CN(CCCCCc1ccccc1)CC2`, for which the Ki in assay [4] worked out at 0.174 µM; in assay [1], 0.13 µM; in assay [2] it was 0.12 µM; in assay [3], 1 µM.

As to `Cn1c2c(c3ccccc31)CN(CCCO)CC2`, the Ki worked out at 1.12 µM in assay [4] and 1.1 µM in assay [2].

With `Cn1c2c(c3ccccc31)CN(CCC/C(=N/O)c1ccc(F)cc1)CC2`, the Ki in assay [4] is 0.34 µM; in assay [1] it was 0.038 µM; in assay [3], 0.19 µM.

In the case of `Cn1c2c(c3ccccc31)CN(CCCOc1cccc3ccccc13)CC2`, the Ki in assay [1] worked out at 0.625 µM; in assay [2] it was 0.65 µM; in assay [3], 0.4 µM.

For `c1ccc(OCCCN2CCc3[nH]c4ccccc4c3C2)cc1`, the Ki is 0.02 µM in assay [1], 0.6 µM in assay [2] and 0.16 µM in assay [3].

With `Cn1c2c(c3ccccc31)CN(CCCc1ccccc1)CC2`, the Ki in assay [2] is 0.25 µM.

The compound `CN(CCCOc1ccc(F)cc1)Cc1cn(C)c2ccccc12` registered an inhibition constant Ki in assay [5] of 1.08 µM.

In the case of `Fc1ccc(OCCCN2CCc3ccccc3C2)cc1`, in assay [5], the inhibition constant Ki worked out at 0.4 µM.

`Fc1ccc(OCCCN2CCc3[nH]c4ccccc4c3C2)cc1` showed an inhibitory constant (Ki) in assay [2] of 0.075 µM.

Regarding `Cn1c2c(c3cccc(Cl)c31)CN(CCCOc1ccc(F)cc1)CC2`, the Ki was determined as 0.225 µM in assay [4], 0.21 µM in assay [1], 0.59 µM in assay [2] and 0.225 µM in assay [3].

With `Cn1c2c(c3ccccc31)CCN(CCCOc1ccccc1)C2`, the inhibition constant (Ki) in assay [4] stood at 0.62 µM; in assay [1], 0.15 µM; in assay [2], 0.36 µM; in assay [3], 0.4 µM.

For `Cn1c2c(c3ccccc31)CN(CCCOc1ccc(Cl)c(Cl)c1)CC2`, the Ki came to 0.2 µM in assay [4] and 0.195 µM in assay [1].

As to `Cn1c2c(c3ccccc31)CN(CCCOc1ccc(Cl)cc1)CC2`, the inhibitory constant (Ki) in assay [4] is 0.2 µM; in assay [1], 0.115 µM.

Turning to `Cn1c2c(c3ccccc31)CN(CCOc1ccc(F)cc1)CC2`, the Ki in assay [4] turned out to be 0.93 µM; in assay [1] it was 0.175 µM; in assay [3], 0.235 µM.

Consider `CCn1c2c(c3ccccc31)CN(CCCOc1ccccc1)CC2`, for which the inhibitory constant (Ki) is 0.1 µM in assay [4], 0.05 µM in assay [1], 0.075 µM in assay [2] and 0.215 µM in assay [3].

Consider `COc1cccc2c3c(n(C)c12)CCN(CCCOc1ccc(F)cc1)C3`, for which the Ki in assay [4] was 1.39 µM; in assay [1] it was 0.12 µM; in assay [2], 1.22 µM; in assay [3], 0.225 µM.

`COc1ccc2c(c1)c1c(n2C)CCN(CCCOc2ccc(F)cc2)C1`: the Ki in assay [4] stood at 0.165 µM; in assay [1], 0.038 µM; in assay [2], 0.098 µM; in assay [3], 0.15 µM.

As to `Cn1c2c(c3ccccc31)CN(CCCOc1ccccc1)CC2`, the inhibition constant Ki in assay [4] amounted to 0.1 µM; in assay [1], 0.07 µM; in assay [2] it was 0.025 µM; in assay [3], 0.285 µM.

Take `CC1=NCCc2c1n(C)c1ccccc21`: the inhibition constant Ki in assay [5] was more than 10 µM.

`COc1ccc(CCCCN2CCc3c(c4ccccc4n3C)C2)cc1`: the inhibition constant (Ki) came out at 0.415 µM in assay [1], 0.09 µM in assay [2] and 0.99 µM in assay [3].

As for `Fc1ccc(OCCCN2CCCCC2)cc1`, in assay [5], the inhibition constant Ki was more than 10 µM.

Consider `O=C(CCCN1CCc2c([nH]c3ccccc23)C1)c1ccccc1`, for which the values for the inhibition constant Ki in assay [1], in assay [2] and in assay [3] were 0.016 µM, 0.55 µM and 0.115 µM, respectively.

The compound `COc1ccc2c3c([nH]c2c1)C(C)NCC3` (stereo unspecified) yielded a Ki in assay [5] of more than 10 µM.

For `Cn1c2c(c3ccccc31)CN(CCCC(=O)c1ccc(F)cc1)CC2`, the results for the Ki in assay [1], in assay [2] and in assay [3] were 0.06 µM, 0.115 µM and 0.06 µM, respectively.

`Cn1c2c(c3ccccc31)CN(CCCCc1ccccc1)CC2` had an inhibitory constant (Ki) in assay [2] of 0.13 µM.

Turning to `Cn1c2c(c3ccccc31)CN(CCCC(=O)c1ccccc1)CC2`, the Ki in assay [4] is 0.168 µM; in assay [1], 0.022 µM; in assay [2], 0.135 µM.

Take `Cn1c2c(c3ccccc31)CN(CC#CCCc1ccccc1)CC2`: the figures for the inhibition constant Ki in assay [4] and in assay [2] were 1.78 µM and 1.71 µM, respectively.

As for `Cn1c2c(c3ccccc31)CN(CCCOc1ccc([N+](=O)[O-])cc1)CC2`, the Ki in assay [4] was determined as 0.25 µM; in assay [1], 0.28 µM; in assay [3], 0.3 µM.

On to `c1ccc(Cn2c3c(c4ccccc42)CN(CCCOc2ccccc2)CC3)cc1`, for which the values for the inhibitory constant (Ki) in assay [1], in assay [2] and in assay [3] were 0.065 µM, 0.875 µM and 0.09 µM, respectively.

Consider `Cn1c2c(c3ccccc31)CN(C/C=C\CCc1ccccc1)CC2`, for which the Ki in assay [4] was 0.208 µM; in assay [1], 0.12 µM; in assay [2], 0.33 µM; in assay [3], 0.285 µM.

With `COc1ccc2[nH]c3c(C)nccc3c2c1`, the inhibition constant (Ki) in assay [5] was more than 10 µM.

Consider `Cn1c2c(c3ccccc31)CN(CCCOCc1ccccc1)CC2`, for which the Ki in assay [1] was 0.225 µM; in assay [2], 0.295 µM; in assay [3], 0.65 µM.

`O=C(CCCN1CCc2[nH]c3ccccc3c2C1)c1ccc(F)cc1` showed a Ki in assay [2] of 0.512 µM.

`Cn1c2c(c3cc(Cl)ccc31)CN(CCCOc1ccc(F)cc1)CC2`: the Ki in assay [4] was determined as 0.27 µM; in assay [1], 0.13 µM; in assay [2] it was 0.18 µM; in assay [3], 0.3 µM.

As to `COc1ccc2[nH]c3c(c2c1)CCN=C3C`, the Ki in assay [5] was more than 10 µM.

In the case of `Cn1c2c(c3ccccc31)CN(CCCC(O)c1ccc(F)cc1)CC2` (stereo unspecified), the Ki worked out at 0.285 µM in assay [4], 0.16 µM in assay [1], 0.225 µM in assay [2] and 0.39 µM in assay [3].

`Cn1c2c(c3ccccc31)CN(CCCOc1ccc3ccccc3c1)CC2`: the inhibition constant (Ki) in assay [1] worked out at 0.48 µM; in assay [2] it was 0.655 µM; in assay [3], 0.3 µM.

As for `COc1ccc(OCCCN2CCc3c(c4ccccc4n3C)C2)cc1`, the Ki was 0.35 µM in assay [4] and 0.1 µM in assay [1].

`Cn1ccc2c1CCN(CCCOc1ccc(F)cc1)C2` registered a Ki in assay [5] of 1.92 µM.

With `Cn1c2c(c3ccccc31)CN(CCCCc1ccc(F)cc1)CC2`, the Ki came out at 0.065 µM in assay [1] and 0.095 µM in assay [2].

With `Cn1c2c(c3ccccc31)CC(CCCOc1ccc(N)cc1)CC2` (stereo unspecified), the inhibition constant (Ki) in assay [5] was more than 10 µM.

With `c1ccc(OCCCN2CCc3c([nH]c4ccccc34)C2)cc1`, the Ki was found to be 0.05 µM in assay [1], 0.335 µM in assay [2] and 0.31 µM in assay [3].

Consider `Cn1c2c(c3ccccc31)CN(CCCOc1ccc(N)cc1)CC2`, for which the Ki turned out to be 0.19 µM in assay [4], 0.285 µM in assay [1] and 0.3 µM in assay [3].

For `Cn1c2c(c3ccccc31)CN(C/C=C/CCc1ccccc1)CC2`, the inhibition constant (Ki) stood at 0.185 µM in assay [4], 0.06 µM in assay [1], 0.35 µM in assay [2] and 0.245 µM in assay [3].

In the case of `COc1ccc2c3c([nH]c2c1)CNCC3`, the inhibitory constant (Ki) in assay [5] is more than 10 µM.

In assay [5], `CN(C)CCCOc1ccc(F)cc1` registered a Ki of more than 10 µM.

With `Cn1c2c(c3ccccc31)CNCC2`, the inhibition constant (Ki) in assay [1] came to 3.1 µM.

With `Cn1c2c(c3ccccc31)CN(CCCOc1ccc(F)cc1)CC2`, the inhibition constant (Ki) was determined as 0.03 µM in assay [1], 0.013 µM in assay [2] and 0.075 µM in assay [3].

With `COc1ccc2c3c([nH]c2c1)C=NCC3` [CGS-19281A], the Ki in assay [5] is more than 10 µM.

The compound `COc1ccc2c3c([nH]c2c1)C(C)=NCC3` [HARMALINE] registered a Ki in assay [5] of more than 10 µM.

Regarding `CC1=NCCc2c1[nH]c1cc(O)ccc21` [HARMALOL], the Ki in assay [5] is more than 10 µM.

`COc1ccc2c(c1)[nH]c1c(C)nccc12` [HARMINE] came in with an inhibition constant Ki in assay [5] of more than 10 µM.

In assay [5], `CC1NCCc2c1[nH]c1ccccc21` (stereo unspecified) [TETRAHYDROHARMAN] gave an inhibition constant Ki of more than 10 µM.

Compound `c1ccc2c3c([nH]c2c1)CNCC3` [TRYPTOLINE] registered a Ki in assay [5] of 3.2 µM.
